Assay outcomes as filed in PubChem.
Hits are enriched below; roughly 1.6% of the tested compounds scored in any of these assays.
IMP-1 inhibitor = IMP-1 metallo-beta-lactamase inhibitors, primary screen, biochemical, epi-absorbance readout, Pseudomonas aeruginosa enzyme | purified IMP-1, nitrocefin hydrolysis, epi-absorbance fluorescence | metallo-beta-lactamase IMP-1 (Pseudomonas aeruginosa) | 290,000 compounds, 0.45% hits | inhibition, % at 5.6 µM;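 active = inhibition above the mean plus 3 SD of all compounds in the same screening run, cut at about 4.5% in these data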;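 note: 0% = IMP-1 with DMSO and 100% = DMSO wells lacking enzyme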
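system = purified recombinant IMP-1 beta-lactamase | amount = 0.2 nM IMP-1, as dispensed | medium = HEPES buffer pH 7.1 with ZnSO4 and Brij 35 | times = 25 °C, 15 min preincubation, 25 min reaction | detection = plate fluorescence quenching by hydrolysis product, ex 480/em 530 nm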
VIM-2 inhibitor = VIM-2 metallo-beta-lactamase inhibitors, primary screen, biochemical, epi-absorbance readout, Pseudomonas aeruginosa enzyme. 290,000 compounds, 0.89% hits. inhibition, % at 5.6 µM. AID 1527, 2009. purified VIM-2, nitrocefin hydrolysis, epi-absorbance fluorescence;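 active = inhibition above the mean of all tested compounds plus 3 SD, cutoff set per screening run, cut at about 7.5% in these data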;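 note: red hydrolysis product quenches plate fluorescence so inhibitors raise well fluorescence; 0% = enzyme with DMSO and 100% = DMSO without enzyme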
core dimer inh = inhibitors of HCV core protein dimerization, primary screen, biochemical, TR-FRET, high-throughput. TR-FRET GST/Flag-core106 dimerization, 1536-well. inhibition, % at 5 µM. 300,000 compounds, 0.33% hits;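 active = inhibition above the mean of all tested compounds plus 3 SD, set per screening campaign, cut at about 45% in these data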
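assay system = GST-tagged and Flag-tagged HCV core protein residues 1-106 | controls = unlabelled core106 and no-GST-core106 wells | incubation = compound-protein-antibody incubation 4 h at 22.5 °C | probe or stimulus = Eu donor and XL665 acceptor anti-tag antibodies | read-out = % inhibition based on acceptor/donor emission ratio | signal = TR-FRET 671 and 617 nm emission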
DNA FID counter = compounds displacing fluorescent DNA intercalator, primary screen, artefact control for HCV NS3 helicase inhibitor project, biochemical, FID fluorescence; DNA fluorescent intercalator displacement; inhibition, % at 7.9 µM; 290,000 compounds, 0.17% hits; in the data active = inhibition above about 37%;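 note: 0% = vehicle and 100% = reference compound; higher means more ethidium bromide displaced from hairpin DNA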
* marks the source's active call; other numbers are inactive results; . = no result shown; ! = not confirmed by another sample.

SMILES | IMP-1 inhibitor | VIM-2 inhibitor | core dimer inh | DNA FID counter
CC(C)CN(C(=O)COC(=O)C(C)N1C(=O)c2ccccc2C1=O)c1c(N)n(Cc2ccccc2)c(=O)[nH]c1=O (configuration not stated) | . | . | -3 | .
CCOC(=O)c1cc(-c2ccccc2)nc2c1c(C)nn2-c1ccccn1 | -7 | -6 | 12 | -13
CN(C)C(=S)Nc1cccc(-c2n[nH]c(=S)o2)c1 | -2 | -2 | 1 | 0
CN1CCN(C2=Nc3c(Cl)cc(Cl)c4cccc2c34)CC1 | 0 | 7.7* | -10 | 19
CC(=O)c1ccc(NC(=O)Cn2nc(C)cc2C)cc1 | -5 | -3 | -7 | 5
COc1cc(NC(=O)NS(=O)(=O)c2ccc(C)cc2)cc(OC)c1 | -3 | -2 | 0 | -3
Cn1c(CNC(=O)c2ccccc2F)nnc1SCC(=O)N1CCN(c2ccccc2)CC1 | -1 | 0 | -1 | -15
Clc1ccc2nnnc(-c3ccccc3)c2c1 | -4 | -3 | 0 | -5
Cc1cc(=O)oc2cc(OCC(=O)NCCCn3ccnc3)ccc12 | -3 | 12* | -2 | -1
COc1ccccc1C1C(C(C)=O)=C(O)C(=O)N1CCc1ccccc1 (configuration not stated) | -4 | -3 | 7 | -21
C=CCOc1ccc(C2C(C(=O)c3ccco3)=C(O)C(=O)N2c2nnc(C)s2)cc1 (configuration not stated) | 5.2* | 4 | 9 | -23
Cc1ccc(/C=C/C(=O)N2CCc3ccccc32)o1 | -2 | -4 | 63* | -11
O=C1Nc2ccccc2/C1=C/c1cnc(-c2ccccc2)[nH]1 | 2 | -2 | 48* | -14
CC(C)CC(NC=C1C(=O)OC(C)(C)OC1=O)C(=O)O (configuration not stated) | -4 | -8 | 1 | 1
C=CCSC1=N/C(=C\C=C\c2ccco2)C(=O)S1 | 0 | -1 | 65* | -11
CCCCNC(=O)CSc1nnc(Cc2ccccc2)n1CC1CCCO1 (configuration not stated) | -3 | -1 | -2 | -15
O=c1c2[nH]c3ccc(F)cc3c2ncn1CCCn1ccnc1 | 0 | 8.0* | 2 | 8
Cc1cc(=O)oc2cc(NC(=O)C(CCCN=C(N)N)NC(=O)OCc3ccccc3)ccc12 (configuration not stated) | 2 | 5 | . | 41*
CN(C)c1cc(Nc2ccc(O)cc2)c([N+](=O)[O-])c2nonc12 | -4 | 9.1* | 0 | 4
Cc1ccc(OCc2ccc(C(=O)N3CCCC3)o2)c([N+](=O)[O-])c1 | -3 | -1 | 10 | -21
COc1ccc(OC)c(Nc2c3ccccc3nc3ccccc23)c1 | -4 | 11* | -4 | 31
COc1ccc(-c2sc(C(=O)c3ccc(Cl)cc3Cl)cc2CC(=O)O)cc1 | -1 | 11* | -36 | -9
Cc1ccccc1OCc1n(CC(=O)OC2CC(C)CCC2C(C)C)c2ccccc2[n+]1C (configuration not stated) | -1 | -3 | -9 | 38*!
CCN(CC)CCn1c(NCc2nc3ccccc3n2Cc2ccccc2)nc2ccccc21 | -3 | -4 | 1 | 9
C=CCn1c(=N)c(C(=O)NCCCOC)cc2c(=O)n3cc(C)ccc3nc21 | -5 | 11* | 6 | 3
SMILES | IMP-1 inhibitor | VIM-2 inhibitor | core dimer inh | DNA FID counter
CO/N=C/C(=N\Nc1cc(OC)cc(OC)c1)C(=O)c1ccccc1 | -2 | -4 | -1 | 5
CSCCC(NC(=O)c1cc(C)oc1C)C(=O)O (configuration not stated) | -8 | -1 | -5 | 0
O=C(CCCn1c(=O)c2cccn2c2cccnc21)N1CCN(c2ccccc2F)CC1 | -1 | 1 | -2 | -11
CCCCC(=O)Nc1nc(C)c(-c2csc(Nc3cc(Cl)ccc3OC)n2)s1 | 7.6* | -1 | -9 | 4
Cc1snc(SCC(=O)c2ccc(F)cc2)c1C#N | -2 | 0 | 3 | -9
O=C(COc1ccc2c3c(c(=O)oc2c1)CCCC3)N1C[C@H]2C[C@@H](C1)c1cccc(=O)n1C2 | 1 | 9.1* | 1 | -27
CCn1c(NN)nc2sc3c(c2c1=O)CCC3 | -4 | -4 | 55* | -8
CCN(CC)CCn1c(=N)n(CC(O)COc2ccccc2)c2ccccc21 (configuration not stated) | 1 | -1 | -1 | 37*
Cc1ccc2cc3cc(C(=O)NCCCN4CC(C)CC(C)C4)oc3nc2c1 (configuration not stated) | -2 | 10* | 2 | 22
O=C(O)c1ccc(S(=O)(=O)c2ccc(Sc3ccc(C(=O)O)c(C(=O)O)c3)cc2)cc1 | 3 | 8.9* | -3 | -6
CCn1c(=O)c(C(=O)CN2CCc3ccccc32)c(N)n(Cc2ccccc2)c1=O | 3 | -1 | 51* | -22
O=[N+]([O-])c1ccc(O)c(-c2nn[nH]n2)c1 | -1 | -4 | -9 | -3
COc1ccc(-c2oc3cc(O)c(OC)c(O)c3c(=O)c2OC)cc1 | . | . | 0 | .
CCOC(=O)N1CCN(S(=O)(=O)c2ccc(C(=O)N(CCN(CC)CC)c3nc4c(C)cccc4s3)cc2)CC1 | -4 | -2 | -7 | 6
CC(c1ccccc1)n1c(Cn2ncc3ccccc3c2=O)n[nH]c1=S (configuration not stated) | -3 | -2 | -1 | -17
Cc1ccc(NC(=O)CN(C)C(=O)CCC(=O)c2cccs2)cc1 | 8.9* | -2 | 0 | -9
Cc1cccc(OC(=O)c2sc(Cl)nc2C)c1 | 0 | -4 | -7 | -3
O=C1N=c2ccccc2=C1c1sc(Nc2cccc(O)c2)nc1O | -6 | -3 | -8 | 39*
COc1ccc(-c2cc(C(=O)OCC(=O)c3c(N)n(C)c(=O)n(C)c3=O)c3ccccc3n2)cc1 | -2 | -2 | 17 | 20
CCc1ccccc1NC(=S)N(CCCN(C)C)Cc1cc2cc3c(cc2[nH]c1=O)OCO3 | 0 | 1 | 2 | 43*
COC(Cn1c(-c2cccc(S(=O)(=O)N(C)C)c2)n[nH]c1=S)OC | -5 | -2 | -3 | -4
CCOc1ccc(C2=Nn3c(nnc3-c3ccccn3)SC2)cc1 | -2 | 7.7* | 6 | -15
Nc1cccc2c1C(=O)N(C(=O)/C=C/c1cccc(F)c1)C2=O | 1 | -1 | 18 | -4
Fc1ccc(-c2ccc(CNCc3ccccn3)o2)cc1 | -3 | 11* | 10 | 9
CCN(CCNC(=O)C1CCN(Cc2nc(-c3ccc(Cl)cc3)oc2C)CC1)c1ccccc1 | -6 | -2 | 2 | 44*
SMILES | IMP-1 inhibitor | VIM-2 inhibitor | core dimer inh | DNA FID counter
O=C(O)c1cnn(-c2ccccc2)c1C(F)(F)F | 0 | 1 | -2 | 2
CCCNC(=O)c1ccc(-c2nn(C)c(=O)c3ccccc23)cc1 | -2 | 3 | -5 | -13
Cc1cc(=O)oc(C)c1C(=O)OC(C(=O)c1ccccc1)c1ccccc1 (configuration not stated) | 0 | -2 | -1 | -6
CCOC(=O)C1Nc2ccc(C(=O)O)cc2C2C=CCC12 (configuration not stated) | 35* | -1 | 0 | -12
COC(=O)c1cc(-c2ccc(OC)c(OC)c2)c2c(=O)[nH]c(=O)n(C)c2n1 | -3 | 9.4* | 8 | -38
CSc1ncccc1C(=O)OCC(=O)NC(C)C | -3 | -1 | -1 | -3
Cc1cccnc1NC(=O)Nc1ccc(Cl)cc1 | -1 | -1 | -4 | -4
